Experimental data from different studies.
Lines come from different studies, so protocols differ.

Structure (SMILES) | method | host | sample | route | dose | setting | half-life [h]
COc1cc2c3c(n(CCCN4CCOCC4)c(=O)c2cc1OC)-c1cc2c(cc1C3=O)OCO2 |  | female Fischer 344 rat | plasma | intravenous | 24 mg/m² | single dose | 4.6
CCOC(=O)[C@@]12C[C@@H]1[C@@H](n1ccc3c(NC)nc(C#Cc4ccc(Cl)s4)nc31)[C@H](O)[C@@H]2O |  | male Sprague-Dawley rat | plasma | intravenous | 0.5 mg/kg |  | 1.31
CNCc1cc(-c2ccccc2F)n(S(=O)(=O)c2cccnc2)c1 |  | Sprague-Dawley rat | plasma | oral | 10 mg/kg |  | 1.29
COc1ccc(C(C)=O)c(O)c1 |  | male Sprague-Dawley rat | plasma | oral | 100 mg/kg |  | 3.37
Cc1cnc(N2CC3(CCOCC3)C2)c(C(=O)Nc2ccc(C(=O)N3CCc4cc(C(=O)Nc5c(C)cccc5F)sc4-c4ccccc43)cc2)c1 |  | rat | plasma | intravenous | 0.1 mg/kg | single dose | ~2.3
N#Cc1[nH]nnc1-c1cccc(-c2cc(F)cc(C(F)(F)F)c2)c1 |  | male Sprague-Dawley rat | plasma | oral | 10 mg/kg |  | 2.6
COCCOC(=O)C1=C(C)NC(C)=C(C(=O)OC(C)C)C1c1cccc([N+](=O)[O-])c1 (stereo not shown) |  | male Sprague-Dawley rat | plasma | oral | 12 mg/kg |  | 7.5
Oc1c(Br)cc(Cl)c2cccnc12 |  | Sprague-Dawley rat | plasma | subcutaneous | 10 mg/kg |  | 5.6
COc1ccc2c(Cc3ccccc3F)c3[n+](cc2c1OC)CCc1cc2c(cc1-3)OCO2.[Br-] |  | rat | plasma | intravenous | 5 mg/kg |  | 1.61
COc1ccc2c(=O)n(C)c(-c3ccccc3)nc2c1 |  | male Sprague-Dawley rat | plasma | oral | 10 mg/kg |  | 0.74
COc1ccc2c(Cc3ccccc3F)c3n(c(=O)c2c1OC)CCc1cc2c(cc1-3)OCO2 |  | rat | plasma | intravenous | 5 mg/kg |  | 3.07
COc1nc(-c2cc(C)c(N[C@@H](C)c3cc(F)cc(F)c3)nn2)ccc1-n1cnc(C)c1 |  | male Sprague-Dawley rat | plasma | intravenous | 1 mg/kg | single dose | 3.1
C=CC(=O)Nc1cc(Nc2nccc(Nc3cc(Cl)c(F)cc3C(C)(C)O)n2)c(OC)cc1N1CC[C@@H](N(C)C)C1 |  | Wistar rat | plasma | intravenous | 3 mg/kg |  | 6.37
Cc1c(-c2ccccc2)cccc1N1C(=O)c2cc(CN[C@H](C(=O)O)C(C)O)c(OCc3cccc(C#N)c3)cc2C1=O (stereo partly shown) |  | Sprague-Dawley rat | plasma | oral | 50 mg/kg |  | 4.33
O=C(Nc1ccc(C(F)(F)F)cc1)N1CCC(Cc2cccc(Oc3ccc(C(F)(F)F)cn3)c2)CC1 |  | male Sprague-Dawley rat | blood | oral | 1 mg/kg |  | 7.2
CCc1cc(OC)c2nccc(N3CCc4c(cc(Cn5ccnc5)cc4-c4cn(C)nc4C(F)(F)F)C3=O)c2c1 |  | male Sprague-Dawley rat | plasma | intravenous | 3 mg/kg |  | 1
Cc1noc(-c2cc3cc(-c4nc(C(=O)NCc5ccncc5)[nH]c4C)ccc3[nH]2)n1 |  | Sprague-Dawley rat | plasma | intravenous | 1 mg/kg |  | 1.8
N#Cc1ccc(Nc2nc(N)cc(Oc3c(F)cc(-c4ccc(C#N)cc4)cc3F)n2)cc1 |  | Sprague-Dawley rat | plasma | intravenous | 1 mg/kg |  | 1.25
Oc1c(-n2ccnn2)cnn1-c1cc(N2CCOCC2)ncn1 |  | male rat | plasma | intravenous | 5 mg/kg |  | 3.1
O=C(O)/C=C/c1ccc(O)c(O)c1 | HPLC | Wistar rat | plasma | oral |  |  | 0.33
N#Cc1[nH]nnc1-c1cc(Cl)cc(/C=C/c2cccc(C(F)(F)F)c2)c1 |  | male Sprague-Dawley rat | plasma | oral | 10 mg/kg |  | 2.9
O=C(Nc1cc(F)c(F)c(F)c1)c1ccc(F)c(S(=O)(=O)NCc2cccc(B(O)O)c2)c1 |  | male Sprague-Dawley rat | plasma | intravenous | 2 mg/kg |  | 0.94
CCc1cc(C(=O)NC)c2nccc(N3CCc4c(cc(Cn5ccnc5)cc4-c4cn(C)nc4C(F)(F)F)C3=O)c2c1 |  | male Sprague-Dawley rat | plasma | oral | 100 mg/kg | single dose | 3.9
O=c1[nH]cc(F)c(=O)[nH]1 |  | Sprague-Dawley rat | plasma | oral | 20 mg/kg |  | 1.81
CC[C@H](C)[C@H](NC(=O)[C@H](Cc1ccccc1)NC(=O)[C@H](CCC(=O)O)NC(=O)[C@H](CCCNC(=N)N)NC(=O)[C@H](C)NC(=O)[C@H](C)NC(=O)[C@H](CCC(N)=O)NC(=O)[C@H](CCC(=O)O)NC(=O)[C@H](CCC(=O)O)NC(=O)[C@H](CC(C)C)NC(=O)[C@H](Cc1ccc(O)cc1)NC(=O)[C@H](CO)NC(=O)[C@H](CO)NC(=O)[C@@H](NC(=O)[C@H](CC(=O)O)NC(=O)[C@H](CO)NC(=O)[C@@H](NC(=O)[C@H](Cc1ccccc1)NC(=O)[C@@H](NC(=O)CNC(=O)[C@H](CCC(=O)O)NC(=O)[C@H](C)NC(=O)CCc1c[nH]cn1)[C@@H](C)O)[C@@H](C)O)C(C)C)C(=O)N[C@@H](C)C(=O)N[C@@H](Cc1c[nH]c2ccccc12)C(=O)N[C@@H](CC(C)C)C(=O)N[C@H](C(=O)N[C@@H](CCCNC(=N)N)C(=O)NCC(=O)N[C@@H](CCCNC(=N)N)C(=O)N[C@@H](CCCCNC(=O)COCCOCCNC(=O)COCCOCCNC(=O)CC[C@H](NC(=O)CCCCCCCCCCCCCCCCC(=O)O)C(=O)O)C(=O)O)C(C)C |  | rat | plasma | subcutaneous | 20 nmol/kg |  | 13
